Test results reported in PMC5087331 (Journal of Medicinal Chemistry, 2016).

Assays:
[1] = test system: clinical E. coli strain UTI89; assay: Hemagglutination inhibition; assay type: cell-based, Escherichia coli
UTI89KAN (UPEC) [2] = assay: Treatment of chronic urinary tract infection in mice; assay type: in vivo, C3H/HeN female mice; settings: chronic UTI
Summary of the method: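 Female C3H/HeN mice were infected transurethrally with 1–2 × 10^8 UTI89KAN. Urine titers were taken on day 12, and mice with ≥10^5 were counted as chronic. At 2 weeks they received oral test compound (25 or 50 mg/kg) in 100 μL 10% cyclodextrin. Bladders were harvested at set times after dosing and plated on kanamycin LB. Geometric means; Mann–Whitney versus vehicle or 0 h.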

UTI89KAN (UPEC) [3] = assay: Prophylactic treatment of acute urinary tract infection in mice; assay type: in vivo, C3H/HeN female mice; settings: 25 mg/kg PO 30 min prior to UPEC infection, bacterial titers 6 h postinfection
Summary of the method: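 6–8-week female C3H/HeN mice were dosed orally with 25 mg/kg test compound in 10% cyclodextrin. After 30 min they were inoculated transurethrally under isoflurane with 1–2 × 10^7 UTI89KAN (grown 2 × 24 h static in LB, 37 °C; washed, in PBS). At 6 h, bladders were homogenised and plated on LB + 50 μg/mL kanamycin. Geometric means from ≥2 experiments; Mann–Whitney versus vehicle.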

[4] = molecular target: FimH lectin domain (FimHL) (Escherichia coli, UniProt P08191); assay: Differential scanning fluorimetry; assay type: binding; settings: isothermal shift melting point assay
Chain of FimH lectin domain (FimHL) (P08191 22-179): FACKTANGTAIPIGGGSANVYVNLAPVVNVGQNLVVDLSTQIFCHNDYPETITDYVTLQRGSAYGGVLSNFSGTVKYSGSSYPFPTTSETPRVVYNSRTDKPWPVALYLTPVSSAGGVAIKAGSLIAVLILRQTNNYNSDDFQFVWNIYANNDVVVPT
Summary of the method: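 FimH lectin domain (FimHL) at 10 μM, heated with or without 100 μM mannoside. Melting temperature measured by differential scanning fluorimetry. Value is the shift in melting temperature relative to protein without mannoside.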

[5] = 25 mg/kg oral, 12 h post treatment

Compound: CNC(=O)c1cccc(-c2ccc([C@H](O)[C@H]3O[C@H](CO)[C@@H](O)[C@H](O)[C@@H]3O)cc2)c1 [6S, 4′-[(α-D-Mannopyranosyl)-(S)-hydroxymethyl]-N-methyl-[1,1′biphenyl]-3-carboxamide]
- fold less potency in the HA assay than 5 ([1]; comparator 5): 25 fold

Compound: CNC(=O)c1cccc(-c2ccc([C@@H](O)[C@H]3O[C@H](CO)[C@@H](O)[C@H](O)[C@@H]3O)c(C)c2)c1 [21R, 4′-[(α-D-Mannopyranosyl)-(R)-hydroxymethyl]-N,3′-dimethyl-[1,1′biphenyl]-3-carboxamide]
- bladder burdens relative to untreated mice (UTI89KAN (UPEC) [2]; [5]): three logs lower
- change in bladder burdens compared to vehicle (UTI89KAN (UPEC) [2]; [5]): dramatic and significant decrease in CFUs

Compound: CNC(=O)c1cccc(-c2ccc(O[C@H]3O[C@H](COC(C)=O)[C@@H](OC(C)=O)[C@H](OC(C)=O)[C@@H]3OC(C)=O)c(C)c2)c1 [23a, 4′-(2,3,4,6-Tetra-O-acetyl-α-D-mannopyranosyloxy)-N,3′-dimethyl-[1,1′biphenyl]-3-carboxamide]
- efficacy compared to 23 as prophylaxis therapy (UTI89KAN (UPEC) [3]): improved efficacy compared to 23
- change in bladder burdens compared to vehicle (UTI89KAN (UPEC) [2]; [5]): similar, but statistically significant, decrease in bladder burdens

Compound: CNC(=O)c1cccc(-c2ccc(O[C@H]3O[C@H](COP(=O)(O)O)[C@@H](O)[C@H](O)[C@@H]3O)c(C)c2)c1 [23b, 4′-(6-Dihydrogen Phosphate-α-D-mannopyranosyloxy)-N,3′-dimethyl-[1,1′biphenyl]-3-carboxamide]
- efficacy compared to 23 as prophylaxis therapy (UTI89KAN (UPEC) [3]): improved efficacy compared to 23

Compound: CNC(=O)c1cccc(-c2ccc(O[C@H]3O[C@H](COC(=O)CN(C)C)[C@@H](O)[C@H](O)[C@@H]3O)c(C)c2)c1 [23c, 4′-[6-O-(N,N-Dimethylaminoacetyl)-α-D-mannopyranosyloxy]-N,3′-dimethyl-[1,1′biphenyl]-3-carboxamide]
- efficacy compared to 23 as prophylaxis therapy (UTI89KAN (UPEC) [3]): did not show enhanced efficacy

Compound: COC(=O)c1cccc(-c2ccc(N[C@H]3O[C@H](CO)[C@@H](O)[C@H](O)[C@@H]3O)cc2)c1 [compound 2, 4′-(α-D-Mannopyranosylamino)-[1,1′biphenyl]-3-carboxylic Acid Methyl Ester]
- binding affinity to FimH relative to 1 [4]: equivalent binding affinity to FimH

Compound: COC(=O)c1cccc(-c2ccc(S[C@H]3O[C@H](CO)[C@@H](O)[C@H](O)[C@@H]3O)cc2)c1 [compound 3, 4′-(α-D-Mannopyranosylthio)-[1,1′biphenyl]-3-carboxylic Acid Methyl Ester]
- binding affinity to FimH relative to 1 [4]: equivalent binding affinity to FimH

Compound: CNC(=O)c1cccc(-c2ccc(C[C@H]3O[C@H](CO)[C@@H](O)[C@H](O)[C@@H]3O)c(C)c2)c1 [compound 22, 4′-[(α-D-Mannopyranosyl)methyl]-N,3′-dimethyl-[1,1′biphenyl]-3-carboxamide]
- fold decrease in activity relative to 23 ([1]; comparator 23): 30 fold

Compound: CNC(=O)c1cc(C(=O)NC)cc(-c2ccc(O[C@H]3O[C@H](CO)[C@@H](O)[C@H](O)[C@@H]3O)c(C)c2)c1 [compound 24]
- fold more potent than 23 in HA assay ([1]; comparator 23): 4 fold
- change in bladder burdens compared to vehicle (UTI89KAN (UPEC) [2]; [5]): noticeable, but not significant, decrease in bladder burdens
- bladder burden at 6 h (UTI89KAN (UPEC) [2]; 50 mg/kg oral): 10^4 CFUs
- bladder burden at 12 hours (geometric mean) (UTI89KAN (UPEC) [2]; 50 mg/kg oral): 10^5
- bladder burden 2 h postdosing (UTI89KAN (UPEC) [2]; 50 mg/kg oral, from 10^7 CFUs at 0 h): approximately 10^5 CFUs
